In ChEMBL document CHEMBL4002611, “Discovery of medium ring thiophosphorus based heterocycles as antiproliferative agents” (Bioorg Med Chem Lett, 2017):

Tests used:
MCF7 [1] = test: Antiproliferative activity against human MCF7 cells after 4 days by crystal violet staining based spectrophotometric method; assay type: functional, cell-based; conditions: MCF7, 96 h
SK-OV-3 = test: Antiproliferative activity against human SKOV3 cells after 4 days by crystal violet staining based spectrophotometric method; assay type: functional, cell-based; conditions: SK-OV-3, 96 h
WI-38 = test: Antiproliferative activity against human WI38 cells after 4 days by crystal violet staining based spectrophotometric method; assay type: ADME, cell-based; conditions: WI-38, 96 h
[2] = Therapeutic index, ratio of IC50 for human WI38 cells to IC50 for human MCF7 cells
[3] = Drug metabolism in pH 7.4 PBS buffer assessed as H2S release from compound at 5 mM incubated for 4 days by DNS-Az probe based fluorescence assay; assay type: physicochemical; conditions: pH 7.4, 96 h, 5000 µM
Method in brief: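 H₂S release in solution was measured with an H₂S-specific dansyl azide fluorescent probe after incubation at 37 °C for 4 days, against a blank sample.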

[4] = Drug metabolism in human MCF7 cells assessed as H2S release from compound at 400 uM incubated for 5 hrs by confocal microscopic assay; assay type: ADME, cell-based; conditions: mcf7, 5 h
Method in brief: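 MCF-7 cells loaded with an H₂S-sensitive fluorescent probe for 2 h at 37 °C, washed, then exposed to H₂S donors for 5 h before confocal imaging. Controls were untreated cells, probe alone, and NaHS.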

MCF7 [5] = test: Antiproliferative activity against human MCF7 cells after 72 hrs in presence of 1 uM Na2S by MTT assay; assay type: functional, cell-based; conditions: MCF7, 72 h
Method in brief: (§1)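 Na₂S, which forms H₂S immediately in water, was added together with the test compound to MCF7 cells as a single administration. Proliferation was read by MTT assay.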

MCF7 [6] = test: Antiproliferative activity against human MCF7 cells after 72 hrs in presence of 10 uM Na2S by MTT assay; assay type: functional, cell-based; conditions: MCF7, 72 h; method in brief: as §1
MCF7 [7] = test: Antiproliferative activity against human MCF7 cells after 72 hrs in presence of 100 uM Na2S by MTT assay; assay type: functional, cell-based; conditions: MCF7, 72 h; method in brief: as §1
[8] = Permeability of the compound by PAMPA; assay type: physicochemical; conditions: read-out: permeability

| SMILES | IC50 (MCF7 [1]) | IC50 (SK-OV-3) | IC50 (WI-38) | other results |
| --- | --- | --- | --- | --- |
| COc1ccc(P2(=S)Oc3ccccc3-c3ccccc3O2)cc1 | 0.76 to 0.82 µM | 0.76 µM | 1.38 µM | Ratio IC50 [2]: 2; H2S released [3]: 2 µM; Drug metabolism [4]: Metabolite_Detected; IC50 (MCF7 [5]): 1.17 µM; IC50 (MCF7 [6]): 1.01 µM; IC50 (MCF7 [7]): 1.44 µM |
| S=P1(c2ccccc2)Nc2ccccc2O1 (stereo not given) | – | – | > 50 µM | Drug metabolism [4]: Metabolite_Detected |
| COc1ccc(P2(=S)Nc3ccc(Cl)cc3N2)cc1 (stereo not given) | > 400 µM | > 400 µM | – | – |
| S=P1(c2ccc(Oc3ccccc3)cc2)Nc2ccccc2O1 (stereo not given) | 73.9 µM | 45.8 µM | 125 µM | – |
| COc1ccc(P2(=O)Oc3ccccc3-c3ccccc3O2)cc1 | 11 to 69 µM | 5.94 µM | 18.6 µM | IC50 (MCF7 [5]): 59 µM; IC50 (MCF7 [6]): 52.9 µM; IC50 (MCF7 [7]): 50.6 µM |
| COc1ccc(P2(=S)Nc3ccccc3CO2)cc1 (stereo not given) | 200 µM | 91.4 µM | 392 µM | – |
| Cc1ccc(S(=O)(=O)N2c3ccccc3OP2(=S)c2ccccc2)cc1 (stereo not given) | 181 µM | 230 µM | 353 µM | – |
| S=P1(c2ccccc2)NCc2ccccc2N1 (stereo not given) | > 400 µM | > 400 µM | 173 µM | – |
| COc1ccc2c(c1)NP(=S)(c1ccc(Oc3ccccc3)cc1)O2 (stereo not given) | 32.1 µM | 27.9 µM | – | – |
| S=P1(c2ccccc2)OCc2cccc3cccc(c23)CO1 | 71.1 µM | 51.1 µM | 76.2 µM | – |
| COc1ccc(P2(=S)OC[C@@H]3OC(C)(C)O[C@H]3CO2)cc1 | > 400 µM | 374 µM | > 400 µM | H2S released [3]: Not Active |
| S=P1(c2ccc(Oc3ccccc3)cc2)N[C@@H](c2ccccc2)[C@H](c2ccccc2)N1 | > 400 µM | 49 µM | – | – |
| S=P(S)(NCc1ccccc1)c1ccc(Oc2ccccc2)cc1 (stereo not given) | – | 47 µM | 104 µM | Papp [8]: 1.9 ×10⁻⁶ cm/s; Drug metabolism [4]: Metabolite_Detected |
| COc1ccc(P2(=S)Oc3ccc(Br)cc3-c3cc(Br)ccc3O2)cc1 | > 400 µM | > 400 µM | – | H2S released [3]: Not Active |
| COc1ccc(P2(=S)Oc3ccccc3O2)cc1 | 281 µM | 193 µM | 250 µM | – |
| S=P1(c2ccccc2)Oc2ccc(Br)cc2-c2cc(Br)ccc2O1 | > 400 µM | > 400 µM | – | – |
| COc1cccc2c1OP(=S)(c1ccccc1)O2 (stereo not given) | 40.7 µM | 29.7 µM | 40.3 µM | – |
| S=P1(c2ccccc2)Oc2ccccc2-c2ccccc2O1 | 140 µM | 103 µM | 400 µM | Ratio IC50 [2]: 3; H2S released [3]: Not Active |
| COc1ccc2c(c1)NP(=S)(c1ccccc1)O2 (stereo not given) | 26.2 µM | 24.1 µM | – | – |
| O=S(=O)(c1ccc(Cl)cc1)N1c2ccccc2OP1(=S)c1ccccc1 (stereo not given) | 107 µM | 110 µM | – | – |
| S=P1(c2ccccc2)OCC2C3CCC(O3)C2CO1 (stereo not given) | > 400 µM | > 400 µM | > 400 µM | – |
| S=P1(c2ccc(Oc3ccccc3)cc2)Nc2ccccc2CO1 (stereo not given) | 29.4 µM | 48.4 µM | 108 µM | – |
| S=P1(c2ccccc2)OCc2ccccc2CO1 | > 400 µM | 51.2 µM | 134 µM | – |
| S=P1(c2ccccc2)N[C@@H](c2ccccc2)[C@H](c2ccccc2)N1 | 165 µM | 164 µM | 145 µM | – |
| S=P1(c2ccccc2)Oc2ccc(-c3ccccc3)cc2-c2cc(-c3ccccc3)ccc2O1 | > 400 µM | > 400 µM | – | – |
